Reference: ChEMBL document CHEMBL1157543, “Synthesis and biological evaluation of polysulfated oligosaccharide glycosides as inhibitors of angiogenesis and tumor growth” (J Med Chem, 2010)
pKd, pKi: −log10 of the molar value.

How the values were obtained:
[1] = molecular target: Fibroblast growth factor 1 (Homo sapiens, UniProt P05230); experiment: Binding affinity to FGF1 by surface plasmon-based solution affinity assay
In short: (§1)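 Surface plasmon resonance solution affinity assay on heparin-coated CM4 chips. Buffer: HBS-EP (10 mM HEPES pH 7.4, 150 mM NaCl, 3.0 mM EDTA, 0.005% polysorbate 20). Kd is the mean of at least duplicate measurements ± SD.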

[2] = molecular target: T1, Heparanase (Homo sapiens, UniProt Q9Y251); experiment: Inhibition of human recombinant heparanase
T1 sequence (Q9Y251 whole entry): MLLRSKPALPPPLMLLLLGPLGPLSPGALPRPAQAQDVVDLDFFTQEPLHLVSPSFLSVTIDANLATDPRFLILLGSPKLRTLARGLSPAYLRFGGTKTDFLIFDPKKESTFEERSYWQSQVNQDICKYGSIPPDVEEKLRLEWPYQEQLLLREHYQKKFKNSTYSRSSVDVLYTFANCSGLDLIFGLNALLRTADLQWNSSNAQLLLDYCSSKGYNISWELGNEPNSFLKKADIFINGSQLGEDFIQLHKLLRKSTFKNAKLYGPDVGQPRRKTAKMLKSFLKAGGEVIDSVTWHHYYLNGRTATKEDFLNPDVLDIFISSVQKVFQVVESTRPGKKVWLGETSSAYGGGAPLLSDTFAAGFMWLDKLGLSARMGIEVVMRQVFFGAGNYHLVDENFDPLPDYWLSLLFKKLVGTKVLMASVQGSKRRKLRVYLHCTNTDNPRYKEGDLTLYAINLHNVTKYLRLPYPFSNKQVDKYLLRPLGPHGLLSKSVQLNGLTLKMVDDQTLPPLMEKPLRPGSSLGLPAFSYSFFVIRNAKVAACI
In short: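 Recombinant human heparanase assayed by ultrafiltration with 3H-labelled heparan sulfate as substrate (Km = 1.64 μM). Ki values with standard error were derived from inhibition response curves.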

[3] = system: HUVEC; experiment: Cytotoxicity against HUVEC; assay type: cell-based; details: human
[4] = molecular target: T2, Vascular endothelial growth factor A, long form (Homo sapiens, UniProt P15692); experiment: Binding affinity to VEGF by surface plasmon-based solution affinity assay; in short: as §1
T2 sequence (P15692 whole entry): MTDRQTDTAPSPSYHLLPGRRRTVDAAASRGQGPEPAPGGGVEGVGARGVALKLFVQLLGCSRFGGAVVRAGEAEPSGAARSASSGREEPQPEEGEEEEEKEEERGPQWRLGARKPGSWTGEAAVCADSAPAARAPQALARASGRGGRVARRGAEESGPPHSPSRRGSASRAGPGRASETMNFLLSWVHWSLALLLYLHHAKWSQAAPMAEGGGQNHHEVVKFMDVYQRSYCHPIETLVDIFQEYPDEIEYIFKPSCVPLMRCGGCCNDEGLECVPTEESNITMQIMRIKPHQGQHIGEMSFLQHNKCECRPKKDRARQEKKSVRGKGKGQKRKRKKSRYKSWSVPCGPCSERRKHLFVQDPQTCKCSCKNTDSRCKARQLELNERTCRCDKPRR

[5] = molecular target: Fibroblast growth factor 2 (Homo sapiens, UniProt P09038); experiment: Binding affinity to FGF2 by surface plasmon-based solution affinity assay
Sequence of Fibroblast growth factor 2 (P09038 143-288 limits assumed): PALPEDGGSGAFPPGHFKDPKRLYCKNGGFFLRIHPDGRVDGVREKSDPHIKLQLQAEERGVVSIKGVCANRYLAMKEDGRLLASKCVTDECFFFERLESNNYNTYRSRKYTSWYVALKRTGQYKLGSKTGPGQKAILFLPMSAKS
In short: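 Surface plasmon resonance solution affinity assay on heparin-coated CM4 chips. FGF-2 binding run in HBS-EP containing 300 mM NaCl. Kd is the mean of at least duplicate measurements ± SD.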

[6] = system: Plasma; experiment: Anticoagulant activity in human plasma assessed as activated partial thromboplastin time; assay type: functional
In short: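 Pooled normal human plasma spiked with compound in PBS at 0.1 mg/mL (methods give a 0–100 μg/mL range); APTT elevation measured. Normal range 26–36 s. Values are means of two determinations.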

[7] = system: Plasma; experiment: Anticoagulant activity in human plasma by heptest; assay type: functional
In short: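 Heptest clot assay. Plasma (centrifuged 1800g, 10 min, used within 30 min) incubated with compound 2 min at 37 °C. Factor Xa added, 2 min at 37 °C, then clotting started with Recalmix; read on a ball coagulometer. Normal range 13–20 s; means of two determinations.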

Sequence of Fibroblast growth factor 1 (P05230 whole entry): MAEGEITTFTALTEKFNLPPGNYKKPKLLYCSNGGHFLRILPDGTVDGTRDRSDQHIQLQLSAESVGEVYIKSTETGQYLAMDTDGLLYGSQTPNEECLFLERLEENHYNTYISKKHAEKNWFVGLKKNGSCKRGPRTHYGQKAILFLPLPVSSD

`O=S(=O)([O-])OC[C@H]1O[C@H](OCCCn2cc(-c3ccccc3)nn2)[C@@H](O[C@H]2O[C@H](COS(=O)(=O)[O-])[C@@H](OS(=O)(=O)[O-])[C@H](O[C@H]3O[C@H](COS(=O)(=O)[O-])[C@@H](OS(=O)(=O)[O-])[C@H](O[C@H]4O[C@H](COS(=O)(=O)[O-])[C@@H](OS(=O)(=O)[O-])[C@H](OS(=O)(=O)[O-])[C@@H]4OS(=O)(=O)[O-])[C@@H]3OS(=O)(=O)[O-])[C@@H]2OS(=O)(=O)[O-])[C@@H](OS(=O)(=O)[O-])[C@@H]1OS(=O)(=O)[O-].[Na+].[Na+].[Na+].[Na+].[Na+].[Na+].[Na+].[Na+].[Na+].[Na+].[Na+].[Na+].[Na+]` showed a pKd [1] of 9.44, a pKi [2] of 6.21 and an LC50 [3] of over 100000 nM. It also gave a pKd [4] of 7.60 and a pKd [5] of 6.26.

For `CCCCCCCCCCCCO[C@H]1O[C@H](COS(=O)(=O)[O-])[C@@H](OS(=O)(=O)[O-])[C@H](OS(=O)(=O)[O-])[C@@H]1O[C@H]1O[C@H](COS(=O)(=O)[O-])[C@@H](OS(=O)(=O)[O-])[C@H](O[C@H]2O[C@H](COS(=O)(=O)[O-])[C@@H](OS(=O)(=O)[O-])[C@H](O[C@H]3O[C@H](COS(=O)(=O)[O-])[C@@H](OS(=O)(=O)[O-])[C@H](O[C@H]4O[C@H](COS(=O)(=O)[O-])[C@@H](OS(=O)(=O)[O-])[C@H](OS(=O)(=O)[O-])[C@@H]4OS(=O)(=O)[O-])[C@@H]3OS(=O)(=O)[O-])[C@@H]2OS(=O)(=O)[O-])[C@@H]1OS(=O)(=O)[O-].[Na+].[Na+].[Na+].[Na+].[Na+].[Na+].[Na+].[Na+].[Na+].[Na+].[Na+].[Na+].[Na+].[Na+].[Na+].[Na+]`, the pKd [1] was 8.22, the Time [6] was 125.9 s and the pKi [2] was 6.55. It also gave an LC50 [3] of over 100000 nM, a pKd [4] of 7.92 and a pKd [5] of 6.32. It also gave an Activity [7] of 64.2 s.

With `O=S(=O)([O-])OC[C@H]1O[C@H](OCCCCCCCCCCCCn2cc(-c3ccccc3)nn2)[C@@H](O[C@H]2O[C@H](COS(=O)(=O)[O-])[C@@H](OS(=O)(=O)[O-])[C@H](O[C@H]3O[C@H](COS(=O)(=O)[O-])[C@@H](OS(=O)(=O)[O-])[C@H](O[C@H]4O[C@H](COS(=O)(=O)[O-])[C@@H](OS(=O)(=O)[O-])[C@H](O[C@H]5O[C@H](COS(=O)(=O)[O-])[C@@H](OS(=O)(=O)[O-])[C@H](OS(=O)(=O)[O-])[C@@H]5OS(=O)(=O)[O-])[C@@H]4OS(=O)(=O)[O-])[C@@H]3OS(=O)(=O)[O-])[C@@H]2OS(=O)(=O)[O-])[C@@H](OS(=O)(=O)[O-])[C@@H]1OS(=O)(=O)[O-].[Na+].[Na+].[Na+].[Na+].[Na+].[Na+].[Na+].[Na+].[Na+].[Na+].[Na+].[Na+].[Na+].[Na+].[Na+].[Na+]` the pKd [1] was 8.64, the pKi [2] was 6.57 and the LC50 [3] was over 100000 nM. The pKd [4] was 8.29 and the pKd [5] was 6.60.

In the case of `O=S(=O)([O-])OC[C@H]1O[C@H](OCCCCCCCCn2cc(-c3cccc4ccccc34)nn2)[C@@H](O[C@H]2O[C@H](COS(=O)(=O)[O-])[C@@H](OS(=O)(=O)[O-])[C@H](O[C@H]3O[C@H](COS(=O)(=O)[O-])[C@@H](OS(=O)(=O)[O-])[C@H](O[C@H]4O[C@H](COS(=O)(=O)[O-])[C@@H](OS(=O)(=O)[O-])[C@H](OS(=O)(=O)[O-])[C@@H]4OS(=O)(=O)[O-])[C@@H]3OS(=O)(=O)[O-])[C@@H]2OS(=O)(=O)[O-])[C@@H](OS(=O)(=O)[O-])[C@@H]1OS(=O)(=O)[O-].[Na+].[Na+].[Na+].[Na+].[Na+].[Na+].[Na+].[Na+].[Na+].[Na+].[Na+].[Na+].[Na+]`, the pKd [1] was 9.72, the Time [6] was 59.5 s and the pKi [2] was 6.57. The LC50 [3] was over 100000 nM, the pKd [4] was 8.15 and the pKd [5] was 6.96. For the same molecule, the Activity [7] was 28.8 s.

In the case of `CN(C)c1cccc2c(S(=O)(=O)NCCCCCCCCO[C@H]3O[C@H](COS(=O)(=O)[O-])[C@@H](OS(=O)(=O)[O-])[C@H](OS(=O)(=O)[O-])[C@@H]3O[C@H]3O[C@H](COS(=O)(=O)[O-])[C@@H](OS(=O)(=O)[O-])[C@H](O[C@H]4O[C@H](COS(=O)(=O)[O-])[C@@H](OS(=O)(=O)[O-])[C@H](O[C@H]5O[C@H](COS(=O)(=O)[O-])[C@@H](OS(=O)(=O)[O-])[C@H](OS(=O)(=O)[O-])[C@@H]5OS(=O)(=O)[O-])[C@@H]4OS(=O)(=O)[O-])[C@@H]3OS(=O)(=O)[O-])cccc12.[Na+].[Na+].[Na+].[Na+].[Na+].[Na+].[Na+].[Na+].[Na+].[Na+].[Na+].[Na+].[Na+]`, the pKd [1] was 9.70, the pKi [2] was 6.48 and the LC50 [3] was over 100000 nM. It also gave a pKd [4] of 8.05 and a pKd [5] of 6.89.

`O=S(=O)([O-])OC[C@H]1O[C@H](OCCCCCCCCCCCCn2cc(-c3cccc4ccccc34)nn2)[C@@H](O[C@H]2O[C@H](COS(=O)(=O)[O-])[C@@H](OS(=O)(=O)[O-])[C@H](O[C@H]3O[C@H](COS(=O)(=O)[O-])[C@@H](OS(=O)(=O)[O-])[C@H](O[C@H]4O[C@H](COS(=O)(=O)[O-])[C@@H](OS(=O)(=O)[O-])[C@H](O[C@H]5O[C@H](COS(=O)(=O)[O-])[C@@H](OS(=O)(=O)[O-])[C@H](OS(=O)(=O)[O-])[C@@H]5OS(=O)(=O)[O-])[C@@H]4OS(=O)(=O)[O-])[C@@H]3OS(=O)(=O)[O-])[C@@H]2OS(=O)(=O)[O-])[C@@H](OS(=O)(=O)[O-])[C@@H]1OS(=O)(=O)[O-].[Na+].[Na+].[Na+].[Na+].[Na+].[Na+].[Na+].[Na+].[Na+].[Na+].[Na+].[Na+].[Na+].[Na+].[Na+].[Na+]` was tested, and the pKd [1] was 9.72, the pKi [2] was 6.57 and the LC50 [3] was over 100000 nM. It also gave a pKd [4] of 9.10 and a pKd [5] of 7.14.

`CN(C)c1cccc2c(S(=O)(=O)NCCCO[C@H]3O[C@H](COS(=O)(=O)[O-])[C@@H](OS(=O)(=O)[O-])[C@H](OS(=O)(=O)[O-])[C@@H]3O[C@H]3O[C@H](COS(=O)(=O)[O-])[C@@H](OS(=O)(=O)[O-])[C@H](O[C@H]4O[C@H](COS(=O)(=O)[O-])[C@@H](OS(=O)(=O)[O-])[C@H](O[C@H]5O[C@H](COS(=O)(=O)[O-])[C@@H](OS(=O)(=O)[O-])[C@H](O[C@H]6O[C@H](COS(=O)(=O)[O-])[C@@H](OS(=O)(=O)[O-])[C@H](OS(=O)(=O)[O-])[C@@H]6OS(=O)(=O)[O-])[C@@H]5OS(=O)(=O)[O-])[C@@H]4OS(=O)(=O)[O-])[C@@H]3OS(=O)(=O)[O-])cccc12.[Na+].[Na+].[Na+].[Na+].[Na+].[Na+].[Na+].[Na+].[Na+].[Na+].[Na+].[Na+].[Na+].[Na+].[Na+].[Na+]` showed a pKd [1] of 9.10, a pKi [2] of 6.24 and an LC50 [3] of over 100000 nM. For the same molecule, the pKd [4] was 7.91 and the pKd [5] was 7.07.

With `O=S(=O)([O-])OC[C@H]1O[C@H](OCCCn2cc(-c3ccccc3)nn2)[C@@H](O[C@H]2O[C@H](COS(=O)(=O)[O-])[C@@H](OS(=O)(=O)[O-])[C@H](O[C@H]3O[C@H](COS(=O)(=O)[O-])[C@@H](OS(=O)(=O)[O-])[C@H](O[C@H]4O[C@H](COS(=O)(=O)[O-])[C@@H](OS(=O)(=O)[O-])[C@H](O[C@H]5O[C@H](COS(=O)(=O)[O-])[C@@H](OS(=O)(=O)[O-])[C@H](OS(=O)(=O)[O-])[C@@H]5OS(=O)(=O)[O-])[C@@H]4OS(=O)(=O)[O-])[C@@H]3OS(=O)(=O)[O-])[C@@H]2OS(=O)(=O)[O-])[C@@H](OS(=O)(=O)[O-])[C@@H]1OS(=O)(=O)[O-].[Na+].[Na+].[Na+].[Na+].[Na+].[Na+].[Na+].[Na+].[Na+].[Na+].[Na+].[Na+].[Na+].[Na+].[Na+].[Na+]` the pKd [1] was 10.00, the pKi [2] was 6.46 and the LC50 [3] was over 100000 nM. For the same molecule, the pKd [4] was 8.85 and the pKd [5] was 7.08.
